In PubChem BioAssay AID1040 (The Scripps Research Institute Molecular Screening Center, 2008):
About 2,000 (1%) of roughly 200,000 compounds were called active. The sample holds actives, similar compounds and a random draw of the others, so the mix is not that of the screen. Unmarked numbers belong to inactive results.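 How the source made its calls: active means inhibition above the campaign mean inhibition of all tested compounds plus 3 SD (cut at about 20% in these data); inactive means the rest.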

target: Neuropeptide Y receptor type 1 (Homo sapiens) (UniProt P25929); assay: NPY-Y1 receptor antagonists, primary screen, cell-based (AID 1040); details: HEK293-CNG Y1 cells, membrane potential fluorescence; at 3.6 µM; active compounds read high; NPY at EC95, then isoproterenol;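 further: 0% = DMSO wells given NPY plus isoproterenol and 100% = isoproterenol alone without NPY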
In short: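 Benchmarks – high control isoproterenol alone, low control NPY with isoproterenol · Material – HEK293 Y1/CNG channel cell line · Times – dye 3 h, compound 60 min room temperature, stimulation 45 min · Probe or stimulus – NPY (25 nM), isoproterenol (1 µM), Ro 20-1724 (25 µM) · Evaluation – % inhibition of NPY effect · Signal – fluorescence, membrane potential probe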

Neuropeptide Y receptor type 1 (Homo sapiens), sequence (P25929 whole entry, looked up): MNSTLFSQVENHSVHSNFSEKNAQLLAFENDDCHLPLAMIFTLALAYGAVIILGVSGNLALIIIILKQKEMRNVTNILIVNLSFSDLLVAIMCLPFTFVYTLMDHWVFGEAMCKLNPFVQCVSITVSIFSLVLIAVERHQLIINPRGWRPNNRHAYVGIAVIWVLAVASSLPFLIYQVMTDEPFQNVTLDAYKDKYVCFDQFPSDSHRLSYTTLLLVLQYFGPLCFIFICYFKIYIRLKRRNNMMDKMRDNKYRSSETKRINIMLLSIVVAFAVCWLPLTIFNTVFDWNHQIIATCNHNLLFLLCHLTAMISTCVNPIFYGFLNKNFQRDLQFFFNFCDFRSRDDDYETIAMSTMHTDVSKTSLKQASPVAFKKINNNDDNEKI

Question: With CC(=O)N(CCCN(C)C)c1nc2ccc(C)cc2s1 as the molecule, how does the inhibition read?
Answer: -0.43%

Question: With CC(=O)c1cc(-c2ccccc2)n(CCC(=O)NC2CCCCCC2)c1C as the molecule, how does the inhibition read?
Answer: 2.33%

Question: How did the inhibition turn out when O=C(O)c1ccc(/C=N/NC(=O)c2ccc(Br)cc2)cc1 was run?
Answer: 2.79%

Question: Which inhibition does the source give for NNC(=O)c1cnn(-c2ccccc2)c1C(F)(F)F here?
Answer: 3.72%

Question: Which inhibition does the source give for CCCC(=O)Nc1ccc(Cl)c(NC(=O)c2ccc(Br)o2)c1 here?
Answer: -1.88%

Question: How did the inhibition turn out when COC(=O)c1c(NC(=O)COC(=O)[C@@H](NS(=O)(=O)c2ccccc2)C(C)C)sc2c1CCC2 was run?
Answer: 10.2%

Question: CSc1cccc(NC(=S)N(Cc2ccccc2)Cc2ccccn2)c1 was tested. Which inhibition did it give?
Answer: 5.5%

Question: Which inhibition does the source give for Cc1ccc(-c2cc(C(=O)N3CCc4ccccc4C3)no2)cc1 here?
Answer: 28.6% (active)

Question: With COc1ccc(CCNC2=C(Cl)C(=O)N(Cc3ccccc3)C2=O)cc1OC as the molecule, how does the inhibition read?
Answer: -3.95%

Question: Which inhibition does the source give for CC(Oc1ccc(Cl)cc1)C(=O)OCC(=O)Nc1ncc(Cl)cc1Cl (stereo not given) here?
Answer: 2.64%

Question: Which inhibition does the source give for COc1cc(OC)cc(-c2nnc(SCC(=O)Nc3ccc(C(=O)O)cc3)s2)c1 here?
Answer: -5.61%

Question: For COc1ccc(OC)c(NC(=O)CN(Cc2ccc(Cl)cc2)S(C)(=O)=O)c1, which inhibition is on record?
Answer: -0.76%

Question: For CC(=O)c1ccc(NC(=O)c2ccc3c(Cl)c4c(nc3c2)CCCC4)cc1, which inhibition is on record?
Answer: -4.67%

Question: Which inhibition does the source give for Cc1ccsc1C(C(=O)NC1CCCCC1)N(C(=O)Cc1cccs1)C1CC1 (stereo not given) here?
Answer: 4.38%

Question: For COc1ccc(CC(=O)Nc2ccccc2NC(=O)c2ccco2)cc1OC, which inhibition is on record?
Answer: 0.93%

Question: Which inhibition does the source give for CCc1ccccc1NC(=O)CN(C)C(=O)COc1ccc(C)nc1[N+](=O)[O-] here?
Answer: -0.59%

Question: With COC(=O)c1nc2n(n1)C(c1ccc([N+](=O)[O-])cc1)C(C(=O)Nc1ccc(Cl)cc1)=C(C)N2 (stereo not given) as the molecule, how does the inhibition read?
Answer: -1.89%

Question: Which inhibition does the source give for O=C(Cc1cccs1)N(CC1CCCO1)C1(C(=O)NC2CCCCC2)CCCCC1 (stereo not given) here?
Answer: 50.3% (active)

Question: How did the inhibition turn out when Cc1ccc(-c2nnc(SCC(=O)N/N=C/c3cccs3)n2-c2ccc(C)cc2)cc1 was run?
Answer: 0.85%

Question: Cc1cccc(C(=O)Nc2ccccc2N2CCN(c3ccc(F)cc3)CC2)c1 was tested. Which inhibition did it give?
Answer: 6.05%

Question: How did the inhibition turn out when CCC1(CC)Cc2ccccc2-c2nc3ccccc3c(=O)n21 was run?
Answer: 12.8%

Question: With Cc1cccc2cc(CN(Cc3cccs3)C(=S)NCc3ccco3)c(=O)[nH]c12 as the molecule, how does the inhibition read?
Answer: -4.05%

Question: With Cc1ccc(N2C(=O)C3CC3C2=O)cc1 (stereo not given) as the molecule, how does the inhibition read?
Answer: -4.56%

Question: COc1ccccc1Nc1ncnc2c1oc1ccccc12 was tested. Which inhibition did it give?
Answer: 21.3% (active)

Question: How did the inhibition turn out when COc1ccc(Cc2nnc(N/N=C/c3ccccc3O)[nH]c2=O)cc1OC was run?
Answer: 7.54%

Question: With O=C(COc1nc2ccccc2nc1N1CCOCC1)NCC(F)(F)F as the molecule, how does the inhibition read?
Answer: 3.34%

Question: For CN1CCN(c2ccc(NC(=O)c3ccc4c(c3)OCCO4)cc2Cl)CC1, which inhibition is on record?
Answer: 12%

Question: CCC1(C)Cc2c(sc3nc(SC)nc(N)c23)CO1 (stereo not given) was tested. Which inhibition did it give?
Answer: -1.88%

Question: Nc1nonc1-c1nc2ccccc2n1Cc1ccc(F)cc1 was tested. Which inhibition did it give?
Answer: 33.9% (active)

Question: With Nc1nonc1-c1nc2ccccc2n1CCC(=O)O as the molecule, how does the inhibition read?
Answer: 2.11%

Question: With CC(=O)Nc1ccc(NC(=O)C(C)OC(=O)c2ccccc2C(=O)c2ccc(Cl)c([N+](=O)[O-])c2)cc1 (stereo not given) as the molecule, how does the inhibition read?
Answer: 0.15%

Question: For Cc1ccc(O)c(CCc2ccccc2)n1, which inhibition is on record?
Answer: 1.07%

Question: For CCOc1cccc(OCCCOc2cccc3cccnc23)c1, which inhibition is on record?
Answer: 1.99%

Question: How did the inhibition turn out when CCOC(=O)c1c(NC(=O)C2CC=CCC2C(=O)O)sc(C)c1CC (stereo not given) was run?
Answer: 6.42%

Question: How did the inhibition turn out when Cc1nc(-c2ccccc2)sc1C(=O)/C=C/c1ccccc1 was run?
Answer: 21.8% (active)

Question: For Cc1cccc2cc(CN(Cc3cccs3)C(c3nnnn3C3CCCC3)C(C)C)c(=O)[nH]c12 (stereo not given), which inhibition is on record?
Answer: 14.5%

Question: How did the inhibition turn out when C=CCSc1nc2c(c(=O)[nH]1)C(C(C)C)C(C#N)=C(N)O2 (stereo not given) was run?
Answer: 77.2% (active)

Question: For CCCc1[nH]nc2c1C(c1c(C)nn(-c3ccccc3)c1Cl)C(C#N)=C(N)O2 (stereo not given), which inhibition is on record?
Answer: -1.69%

Question: Which inhibition does the source give for COc1ccc(Sc2nc(-c3ccccc3)ncc2OC)cc1 here?
Answer: 3.64%

Question: How did the inhibition turn out when O=C(NCc1ccco1)c1nn2cccnc2c1Cl was run?
Answer: 1.08%

Question: For O=C(c1ccccc1)c1ccc(OCC(O)CN2CCCC2)cc1 (stereo not given), which inhibition is on record?
Answer: 20.8% (active)

Question: Which inhibition does the source give for Cc1ccc(CSc2nc3[nH]ncc3c(=O)[nH]2)cc1 here?
Answer: 7.17%

Question: COC(=O)c1ccc(C(NC(=O)OCc2ccccc2)/C(C)=C/[C@@H](C)C(=O)NCc2ccc(OC)c(OC)c2)cc1 (stereo not given in full) was tested. Which inhibition did it give?
Answer: 21.5% (active)

Question: How did the inhibition turn out when CN(C(=O)COc1ccccc1)c1nnc(-c2ccncc2)s1 was run?
Answer: 7.86%

Question: How did the inhibition turn out when COc1ccc(C(=O)O/N=C(\N)Cc2ccc(Cl)cc2Cl)cc1OC was run?
Answer: -3.58%

Question: Which inhibition does the source give for CCC(=O)Nc1ccc(S(=O)(=O)NCC2CCCO2)cc1 (stereo not given) here?
Answer: -5.94%

Question: How did the inhibition turn out when CCCn1c(C(O)c2cc(OC)ccc2OC)nc2ccccc21 (stereo not given) was run?
Answer: 6.38%

Question: How did the inhibition turn out when O=C(NCCc1ccc2c(c1)OCCO2)c1cc2ccccc2o1 was run?
Answer: 21.4% (active)

Question: How did the inhibition turn out when Cc1ccc(-n2nc3c(c2NC(=O)CCC2CCCCC2)CS(=O)C3)cc1 (stereo not given) was run?
Answer: 8.28%

Question: How did the inhibition turn out when COc1cc2c(C(=O)N3CCN(C)CC3)c(CSc3ccccc3)n(C)c2cc1Br was run?
Answer: 23.3% (active)

Question: How did the inhibition turn out when Cc1ccccc1Nc1scc(-c2ccc(Br)cc2)[n+]1-c1ccccc1C was run?
Answer: 31.6% (active)

Question: CN(C)CCCO/N=C(\c1ccccc1)c1ccncc1 was tested. Which inhibition did it give?
Answer: -1.1%

Question: For Cc1c(NC(=S)NC(=O)CCc2ccccc2)c(=O)n(-c2ccccc2)n1C, which inhibition is on record?
Answer: 4.67%

Question: For Clc1ccc(-c2cc(COc3ccccc3)no2)cc1Cl, which inhibition is on record?
Answer: 5%

Question: For Cc1nn(Cc2ccccc2)c(C)c1C(=O)NCCN1C(=O)S/C(=C\c2ccc(F)cc2)C1=O, which inhibition is on record?
Answer: -0.53%

Question: With COc1ccc(C2Nc3ccccc3C(=O)N2c2ccc(Cl)cc2)cc1Cn1cc([N+](=O)[O-])cn1 (stereo not given) as the molecule, how does the inhibition read?
Answer: 3.97%

Question: COc1ccc(-c2cc(C(=O)n3cnc4ccccc43)c3ccccc3n2)cc1 was tested. Which inhibition did it give?
Answer: 26.2% (active)

Question: Which inhibition does the source give for CCCn1nc(C(=O)N2CCCc3ccccc32)c2ccccc2c1=O here?
Answer: 3.23%

Question: CN(C)CCNC(=O)/C(=C/c1cccc([N+](=O)[O-])c1)NC(=O)c1ccccc1 was tested. Which inhibition did it give?
Answer: 2.65%

Question: With Cc1cccc(NC(=S)NCCN(C2CCCCC2)C2CCCC2)c1 as the molecule, how does the inhibition read?
Answer: 21.2% (active)

Question: With CCOC(=O)C1CCN(CCC(=O)Nc2cccc(C)c2)CC1 as the molecule, how does the inhibition read?
Answer: -5.31%

Question: With CCOCCCNCc1cc(Br)ccc1OCC as the molecule, how does the inhibition read?
Answer: 11.8%

Question: CN(Cc1ccccc1)Cc1ccccc1F was tested. Which inhibition did it give?
Answer: 0.6%

Question: For COc1cc(NC(=S)N2CCCC(C)C2)cc(OC)c1OC (stereo not given), which inhibition is on record?
Answer: -1.31%

Question: For N#Cc1ccc(N2Cc3ccccc3/C2=N/C(=O)Nc2ccc(Cl)cc2)cc1, which inhibition is on record?
Answer: -0.16%

Question: Which inhibition does the source give for CC(Oc1ccc(Br)cc1Br)C(=O)NC1CCCC1 (stereo not given) here?
Answer: 7.12%

Question: Which inhibition does the source give for CC(NC(=S)NC1CCCCC1)C(c1ccccc1)N1CCOCC1 (stereo not given) here?
Answer: 0.27%

Question: With CC(=O)c1nn(-c2cccc(Br)c2)cc1C(=O)c1cccc2ccccc12 as the molecule, how does the inhibition read?
Answer: -2.46%

Question: For COc1ccc2nc(SCc3ccccc3)nc(C)c2c1, which inhibition is on record?
Answer: 4.78%

Question: How did the inhibition turn out when Cc1nc(-c2ccccc2)cn2c1nc1ccccc12 was run?
Answer: 5.56%

Question: COc1ccc2oc(=O)c(C(=O)N3CCCC3)cc2c1 was tested. Which inhibition did it give?
Answer: 1%

Question: Which inhibition does the source give for COC(=O)C1=C(Nc2ccc(C)cc2)C=C(C)C(C(=O)OC)C1c1ccc(F)cc1 (stereo not given) here?
Answer: 32.6% (active)

Question: For CC(Nc1nc(N2CCOCC2)nc2ccccc12)c1ccccc1 (stereo not given), which inhibition is on record?
Answer: 8.28%

Question: Which inhibition does the source give for CO/N=C/c1cn(-c2ccc(Cl)cc2)nn1 here?
Answer: -3.05%

Question: For COc1ccc(CCNc2nc(-c3cccc(NC(C)=O)c3)cs2)cc1OC, which inhibition is on record?
Answer: 6.08%

Question: Which inhibition does the source give for C/C(=N\Nc1ncc(Cl)cc1Cl)c1cccs1 here?
Answer: 4.59%

Question: Which inhibition does the source give for Cc1ccc(S(=O)(=O)N(C)CC(=O)OCC(=O)N2CC(=O)Nc3ccccc32)cc1 here?
Answer: 1.33%

Question: For COc1ccc(C2Nc3ccccc3C(=O)N2c2ccc(F)cc2)cc1Cn1nnc2ccccc21 (stereo not given), which inhibition is on record?
Answer: -0.97%

Question: O=c1[nH]c2ccccc2s1 was tested. Which inhibition did it give?
Answer: 1.2%

Question: For CCCCC(=O)Nc1nc(C)c(-c2csc(Nc3ccc(Cl)cc3)n2)s1, which inhibition is on record?
Answer: 4.16%

Question: How did the inhibition turn out when OC(COc1ccc(CN2CCSCC2)cc1)CN1CCCCC1 (stereo not given) was run?
Answer: 6.88%

Question: O=C(NCc1ccco1)c1ccc(NS(=O)(=O)c2cccc([N+](=O)[O-])c2)cc1 was tested. Which inhibition did it give?
Answer: -0.88%

Question: With Cc1cc(C)nc(NS(=O)(=O)c2ccc(N/C=C\C(=O)c3cccs3)cc2)n1 as the molecule, how does the inhibition read?
Answer: 1.24%

Question: How did the inhibition turn out when O=C(O)c1ccccc1-c1ccccc1C(=O)Nc1nccs1 was run?
Answer: 2.4%

Question: O=C(Nc1cccc(F)c1)c1ccc(S(=O)(=O)N2CCCC2)cc1 was tested. Which inhibition did it give?
Answer: -0.82%

Question: Which inhibition does the source give for CCc1ccc(CNC(=O)C2CCCN(c3nc4ccccc4o3)C2)cc1 (stereo not given) here?
Answer: 26.4% (active)

Question: Which inhibition does the source give for CSCC[C@H](NC(=O)OC(C)(C)C)C(=O)N/N=C/c1cc2ccc(C)cc2nc1Cl here?
Answer: -2.75%

Question: For N=c1n(CCc2ccccc2)c2ccccc2n1Cc1ccccc1F, which inhibition is on record?
Answer: 24.2% (active)

Question: With COC(=O)C1=C(Nc2ccc(OC)cc2)C=C(C)C(C(=O)OC)C1c1ccc(C)cc1 (stereo not given) as the molecule, how does the inhibition read?
Answer: 14.2%

Question: For O=C(O)/C=C/c1cn(Cc2ccccc2)nc1-c1cccs1, which inhibition is on record?
Answer: 20.8% (active)

Question: Which inhibition does the source give for CCOc1ccccc1Nc1ccc(C(=O)O)cc1[N+](=O)[O-] here?
Answer: 3.86%

Question: Which inhibition does the source give for COc1ccc(CS(=O)/C(Cl)=C(/Cl)C(=O)Nc2ccc(OC)nc2)cc1 (stereo not given) here?
Answer: 11.2%

Question: With CCCC(=O)Nc1nc2ccc(NC(=O)c3c(F)c(F)c(OC)c(F)c3F)cc2s1 as the molecule, how does the inhibition read?
Answer: 33.9% (active)

Question: With O=C(Nc1cccc(Cl)c1)c1cc([N+](=O)[O-])ccc1N1CCN(CCO)CC1 as the molecule, how does the inhibition read?
Answer: 0.17%

Question: Which inhibition does the source give for Cc1ccc(/C=N/NC(=O)c2sccc2OCc2ccc(F)cc2)cc1 here?
Answer: 27.2% (active)

Question: CC(C)CNC(=O)COC(=O)c1ccccc1OCC(=O)Nc1ccc(Br)cc1 was tested. Which inhibition did it give?
Answer: 3.51%

Question: For O=C(CC(Cc1ccccc1)C(=O)O)NCCc1ccc2c(c1)OCO2 (stereo not given), which inhibition is on record?
Answer: 8.49%

Question: Which inhibition does the source give for CCOP(=O)(OCC)C(Nc1cccc(C)c1)c1ccc(F)cc1 (stereo not given) here?
Answer: 6.17%

Question: With O=C(N/N=C/c1ccc(Br)o1)c1cncc(Br)c1 as the molecule, how does the inhibition read?
Answer: 0.31%

Question: Which inhibition does the source give for O=[N+]([O-])c1ccc(N2CCN(S(=O)(=O)c3ccccc3)CC2)cc1N1CCc2ccccc2C1 here?
Answer: 4.34%
